# Activity calls are given as the source filed them. The rule behind the calls is not given here.
# Tests used:
# SJRH30 [1] = test: Inhibition of Ptch1 expression in human Rh30 cells at 10 to 40 uM after 24 hrs by RT-PCR analysis; type: functional, cell-based
# Outline: (§1)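 Rh30 cells in 6-well plates treated with compound or DMSO for 24 h. Total RNA (250 ng) reverse-transcribed after DNase removal, then SYBR Green real-time PCR with primers at 200 nM. Target mRNA normalized to GAPDH and to the DMSO control by the 2^-ΔΔCt method. Duplicate data.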
# [2] = target: Transcription factor Jun (Homo sapiens) (UniProt P05412); test: Inhibition of transcriptional activity of AP1 transfected in mouse C3H10T1/2 cells at 20 uM after 24 hrs by luciferase reporter gene assay; type: cell-based; conditions: C3H 10T1/2
# Transcription factor Jun (Homo sapiens), sequence (P05412 whole entry): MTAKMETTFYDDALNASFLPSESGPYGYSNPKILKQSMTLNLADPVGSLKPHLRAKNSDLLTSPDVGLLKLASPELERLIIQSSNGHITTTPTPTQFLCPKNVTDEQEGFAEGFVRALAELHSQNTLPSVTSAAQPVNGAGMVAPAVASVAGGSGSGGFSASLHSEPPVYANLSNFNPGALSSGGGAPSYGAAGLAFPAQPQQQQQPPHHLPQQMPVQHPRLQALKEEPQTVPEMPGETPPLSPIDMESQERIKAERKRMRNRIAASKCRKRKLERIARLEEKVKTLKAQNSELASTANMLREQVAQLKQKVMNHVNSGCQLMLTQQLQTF
# Outline: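 AP-1 reporter tested in C3H10T1/2 cells under the same conditions as the Gli1/Gli-Luc assay: 24 h compound exposure and dual-luciferase read-out normalized to DMSO.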
# [3] = Inhibition of HDAC up to 40 uM
# [4] = Permeability in buffer of pH 7.4 by PAMPA; type: ADME; conditions: for Papp: read-out: permeability
# Outline: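 Double-Sink PAMPA: DMSO stock diluted 200-fold into system solution buffer pH 7.4 in the donor plate, with acceptor sink buffer pH 7.4. Incubated 0.5 h at room temperature with stirring. Donor and acceptor concentrations measured by UV (230–500 nm), triplicates.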
# SJRH30 [5] = test: Inhibition of cyclinD1 expression in human Rh30 cells at 10 to 40 uM after 24 hrs by RT-PCR analysis; type: functional, cell-based; outline: as §1
# [6] = Half life in CD-1 mouse liver microsomes; type: ADME, Microsome
# Outline: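 CD-1 female mouse liver microsomes at 0.6329 mg/mL protein in 0.1 M potassium phosphate pH 7.4 with EDTA. Compound at 1 µM, reaction started with NADPH regenerating system at 37 °C and sampled at 0, 0.5, 1 and 2 h in triplicate. Quenched with cold acetonitrile containing ketoconazole internal standard and analysed by UPLC-MS SIR. ke taken from log-linear regression, t1/2 = ln2/ke.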
# SJRH30 [7] = test: Inhibition of Bcl2 expression in human Rh30 cells at 10 to 40 uM after 24 hrs by RT-PCR analysis; type: functional, cell-based; outline: as §1
# BJ = test: Cytotoxicity against human BJ cells at 5 to 20 uM after 72 hrs by Alamar blue assay; type: cell-based
# Outline: (§2)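 Cells seeded 24 h ahead in 384-well plates at 1.0×10^3 (BJ) or 1.6×10^3 (Rh30) per well. Compound diluted from DMSO stock into medium and added in triplicate, then incubated 68 h at 37 °C. Alamar Blue added for a further 4 h, with fluorescence read at ex 510/em 590 nm. Viability normalized to DMSO (100%) and no-cell (0%) wells.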
# C3H 10T1/2 [8] = test: Inhibition of Hh signal-induced alkaline phosphatase activity in mouse C3H10T1/2 cells at 10 uM after 4 days; type: functional, cell-based
# [9] = target: T1, Zinc finger protein GLI1 (Homo sapiens) (UniProt P08151); test: Inhibition of human Gli1-mediated transcriptional activity in human Rh30 cells at 10 to 20 uM after 24 hrs by luciferase reporter gene assay; type: cell-based
# T1 sequence (whole entry): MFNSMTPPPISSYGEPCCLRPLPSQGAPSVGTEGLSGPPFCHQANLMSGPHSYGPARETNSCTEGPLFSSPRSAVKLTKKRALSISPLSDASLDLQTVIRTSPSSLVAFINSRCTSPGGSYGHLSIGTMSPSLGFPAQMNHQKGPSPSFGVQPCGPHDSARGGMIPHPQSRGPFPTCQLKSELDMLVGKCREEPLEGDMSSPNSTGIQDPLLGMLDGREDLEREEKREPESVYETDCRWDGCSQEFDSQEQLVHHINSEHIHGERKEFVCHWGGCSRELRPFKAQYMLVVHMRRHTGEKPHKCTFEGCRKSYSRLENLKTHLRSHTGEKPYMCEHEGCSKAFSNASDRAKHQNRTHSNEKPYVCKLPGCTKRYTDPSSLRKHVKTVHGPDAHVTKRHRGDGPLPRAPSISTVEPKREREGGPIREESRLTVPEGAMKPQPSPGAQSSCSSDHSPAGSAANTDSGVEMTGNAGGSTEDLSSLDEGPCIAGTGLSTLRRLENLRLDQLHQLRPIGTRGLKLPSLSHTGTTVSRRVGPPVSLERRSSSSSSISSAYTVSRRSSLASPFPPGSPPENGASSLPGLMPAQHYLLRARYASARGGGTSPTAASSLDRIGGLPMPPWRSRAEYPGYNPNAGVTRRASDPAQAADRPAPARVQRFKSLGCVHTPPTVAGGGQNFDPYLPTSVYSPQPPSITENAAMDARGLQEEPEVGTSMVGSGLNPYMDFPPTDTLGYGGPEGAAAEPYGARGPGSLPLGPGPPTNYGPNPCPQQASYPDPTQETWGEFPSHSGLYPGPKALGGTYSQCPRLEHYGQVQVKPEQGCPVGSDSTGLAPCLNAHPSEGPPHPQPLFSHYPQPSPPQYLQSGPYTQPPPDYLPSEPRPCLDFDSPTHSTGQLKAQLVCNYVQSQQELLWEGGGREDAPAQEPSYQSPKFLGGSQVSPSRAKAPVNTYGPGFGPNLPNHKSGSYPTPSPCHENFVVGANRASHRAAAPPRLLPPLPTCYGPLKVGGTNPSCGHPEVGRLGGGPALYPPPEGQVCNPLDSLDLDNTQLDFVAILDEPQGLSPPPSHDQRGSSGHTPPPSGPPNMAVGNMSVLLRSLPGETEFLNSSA
# Outline: (§3)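 Rh30 cells without Gli1 transfection, transfected overnight with GliLuc-BS (500 ng/mL) and pRL-CMV (2.5 ng/mL), then replated in 96-well plates. Compound given in RPMI-1640/10% FBS for 24 h at 37 °C. Firefly luminescence divided by Renilla and normalized to DMSO-treated cells (0% inhibition), triplicates.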
# SJRH30 [10] = test: Cytotoxicity against human Rh30 cells at 5 to 20 uM after 72 hrs by Alamar blue assay; type: functional, cell-based; outline: as §2
# Caco-2 [11] = test: Apparent permeability from apical to basolateral side of human Caco-2 cells at pH 7.4; type: ADME, cell-based; conditions: caco-2, pH 7.4
# Outline: (§4)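 Caco-2 cells grown 7 days on Transwell inserts in MEM with 10% FBS. Monolayers washed with HBSS/HEPES (10 mM, pH 7.4), then compound at 50 µM added to the apical or basolateral side and incubated 2 h at 37 °C. Receiver fractions quantified by UPLC/MS, triplicates. Papp = dQ/dt […].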
# Caco-2 [12] = test: Efflux ratio of permeability from basolateral to apical side over apical to basolateral side in human Caco-2 cells at pH 7.4; conditions: caco-2, pH 7.4
# Caco-2 [13] = test: Apparent permeability from basolateral to apical side of human Caco-2 cells at pH 7.4; type: ADME, cell-based; conditions: caco-2, pH 7.4; outline: as §4
# [14] = target: T1, Zinc finger protein GLI1 (Homo sapiens); test: Inhibition of human Gli1 expressed in mouse C3H10T1/2 cells assessed as inhibition of transcriptional activity at 10 to 20 uM after 24 hrs by luciferase reporter gene assay; type: cell-based; conditions: C3H 10T1/2
# Outline: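 C3H10T1/2 cells transiently transfected overnight with GliLuc-BS, pRL-TK Renilla control and human Gli1 (or mouse Gli2 for Gli2 lines), 250 ng/mL each for the Gli plasmids. Cells replated in 96-well plates, then exposed to compound in BME/10% FBS for 24 h at 37 °C. Firefly/Renilla dual-luciferase ratio normalized to DMSO, triplicates. Dose–response IC50 from curve fitting.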
# C3H 10T1/2 [15] = test: Inhibition of Hh signal-induced alkaline phosphatase activity in mouse C3H10T1/2 cells after 4 days; type: functional, cell-based; conditions: C3H 10T1/2, 96 h
# [16] = target: T1, Zinc finger protein GLI1 (Homo sapiens); test: Inhibition of human Gli1-mediated transcriptional activity in human Rh30 cells up to 40 uM after 24 hrs by luciferase reporter gene assay; type: cell-based; outline: as §3
structure (smiles),measurement,setting,value
CCCN(C(=O)C(C)c1cccc(C(=O)c2ccccc2)c1)c1ccc2cc[nH]c2c1 (configuration not stated),inhibition,SJRH30 [1],Active
same,inhibition,[2],inactive
same,inhibition,[3],inactive
same,permeability,[4],80%
same,Papp,[4],71.4 ×10⁻⁶ cm/s
same,inhibition,SJRH30 [5],Active
same,t1/2,[6],1.8 h
same,inhibition,SJRH30 [7],Active
same,Activity,BJ,Non-toxic
same,inhibition,C3H 10T1/2 [8],inactive
same,inhibition,[9],Active
same,Activity,SJRH30 [10],Toxic
CC(C(=O)Nc1ccc2cc[nH]c2c1)c1cccc(C(=O)c2ccccc2)c1 (configuration not stated),inhibition,[2],inactive
same,permeability,[4],75%
same,Papp,[4],77.8 ×10⁻⁶ cm/s
same,Papp,Caco-2 [11],12.2 ×10⁻⁶ cm/s
same,Ratio,Caco-2 [12],0.31
same,t1/2,[6],2.8 h
same,Activity,BJ,Non-toxic
same,inhibition,C3H 10T1/2 [8],inactive
same,inhibition,[9],Active
same,Activity,SJRH30 [10],Toxic
same,Papp,Caco-2 [13],3.9 ×10⁻⁶ cm/s
CC(CNC(=O)c1cc2ccccc2[nH]1)c1cccc(C(=O)c2ccccc2)c1 (configuration not stated),inhibition,[14],Active
same,Activity,BJ,Non-toxic
same,Activity,SJRH30 [10],Toxic
CC(CNC(=O)c1cccc2cc[nH]c12)c1cccc(C(=O)c2ccccc2)c1 (configuration not stated),inhibition,[14],Active
CC(C(=O)Nc1ccc2[nH]ccc2c1)c1cccc(C(=O)c2ccccc2)c1 (configuration not stated),Activity,BJ,Non-toxic
same,Activity,SJRH30 [10],Toxic
CC(CNC(=O)c1cccc2[nH]ccc12)c1cccc(C(=O)c2ccccc2)c1 (configuration not stated),inhibition,[14],Active
CC(C(=O)NCCc1ccc(O)cc1)c1cccc(C(=O)c2ccccc2)c1 (configuration not stated),inhibition,[3],inactive
same,permeability,[4],92%
same,Papp,[4],60.2 ×10⁻⁶ cm/s
same,Papp,Caco-2 [11],13 ×10⁻⁶ cm/s
same,Ratio,Caco-2 [12],0.45
same,Activity,BJ,Non-toxic
same,Activity,SJRH30 [10],Toxic
same,Papp,Caco-2 [13],5.8 ×10⁻⁶ cm/s
CCCN(C(=O)C(C)c1cccc(C(=O)c2ccccc2)c1)c1ccc2[nH]ccc2c1 (configuration not stated),inhibition,[2],inactive
same,inhibition,[3],inactive
same,t1/2,[6],0.8 h
same,Activity,BJ,Non-toxic
same,inhibition,C3H 10T1/2 [8],inactive
same,inhibition,[9],Active
same,Activity,SJRH30 [10],Toxic
CCCN(C(=O)C(C)c1cccc(C(=O)c2ccccc2)c1)c1cccc2[nH]ccc12 (configuration not stated),Activity,BJ,Non-toxic
same,Activity,SJRH30 [10],Toxic
CC(CNC(=O)c1c[nH]c2ccccc12)c1cccc(C(=O)c2ccccc2)c1 (configuration not stated),inhibition,[14],Active
same,Activity,BJ,Non-toxic
same,Activity,SJRH30 [10],Toxic
COc1cc(OC)cc(C(=O)Nc2ccc(Cl)c(-c3nc4cc(N(C)C)ccc4[nH]3)c2)c1,IC50,C3H 10T1/2 [15],100 nM
same,inhibition,[16],inactive
NC(=O)N1c2ccccc2C=Cc2ccccc21 [CARBAMAZEPINE],permeability,[4],33%
CNC(=C[N+](=O)[O-])NCCSCc1ccc(CN(C)C)o1 [RANITIDINE],permeability,[4],2%
CC(CNC(=O)c1ccc2[nH]ccc2c1)c1cccc(C(=O)c2ccccc2)c1 (configuration not stated),inhibition,[2],inactive
same,permeability,[4],47%
same,Papp,[4],52.1 ×10⁻⁶ cm/s
same,Papp,Caco-2 [11],5.8 ×10⁻⁶ cm/s
same,Ratio,Caco-2 [12],0.46
same,t1/2,[6],0.6 h
same,inhibition,[14],Active
same,Activity,BJ,Non-toxic
same,Activity,SJRH30 [10],Toxic
same,Papp,Caco-2 [13],2.7 ×10⁻⁶ cm/s
CC(CNC(=O)Cc1ccc2[nH]ccc2c1)c1cccc(C(=O)c2ccccc2)c1 (configuration not stated),inhibition,[14],inactive
CC(CNC(=O)c1ccc2cc[nH]c2c1)c1cccc(C(=O)c2ccccc2)c1 (configuration not stated),inhibition,[14],Active
same,Activity,BJ,Non-toxic
same,Activity,SJRH30 [10],Toxic
CCCN(CCc1ccc(O)cc1)C(=O)C(C)c1cccc(C(=O)c2ccccc2)c1 (configuration not stated),inhibition,[3],inactive
same,inhibition,[16],inactive
same,Activity,BJ,Non-toxic
same,Activity,SJRH30 [10],Toxic

# From ChEMBL document CHEMBL1177640 (Bioorg Med Chem, 2010)
